# According to ChEMBL document CHEMBL4052817 (J Med Chem, 2017):
# Calls of active or inactive are those of the source. The calls are words filed in the database; no cut-off is given here.
# Assays:
# Cytochrome P450 1A2 [1] = biological target: T1, Cytochrome P450 1A2 (Homo sapiens, UniProt P05177); assay: Inhibition of CYP1A2 (unknown origin); format: ADME
# T1 sequence (P05177 whole entry): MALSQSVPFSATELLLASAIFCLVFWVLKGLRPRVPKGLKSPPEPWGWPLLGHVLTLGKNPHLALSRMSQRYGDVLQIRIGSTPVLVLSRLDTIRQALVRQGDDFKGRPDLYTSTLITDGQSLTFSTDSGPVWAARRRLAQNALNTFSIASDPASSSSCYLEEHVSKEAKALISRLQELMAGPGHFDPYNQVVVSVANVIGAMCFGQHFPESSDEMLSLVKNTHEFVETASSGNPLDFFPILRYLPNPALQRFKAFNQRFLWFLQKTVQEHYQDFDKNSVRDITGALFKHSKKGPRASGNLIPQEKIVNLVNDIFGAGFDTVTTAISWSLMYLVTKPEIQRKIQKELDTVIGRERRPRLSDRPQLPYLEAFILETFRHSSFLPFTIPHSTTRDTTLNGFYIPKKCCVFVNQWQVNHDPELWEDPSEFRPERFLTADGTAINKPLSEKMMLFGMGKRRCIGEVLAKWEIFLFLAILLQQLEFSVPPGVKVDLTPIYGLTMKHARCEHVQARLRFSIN
# Cytochrome P450 2C19 [2] = biological target: T2, Cytochrome P450 2C19 (Homo sapiens, UniProt P33261); assay: Inhibition of CYP2C19 (unknown origin); format: ADME
# T2 sequence (P33261 whole entry): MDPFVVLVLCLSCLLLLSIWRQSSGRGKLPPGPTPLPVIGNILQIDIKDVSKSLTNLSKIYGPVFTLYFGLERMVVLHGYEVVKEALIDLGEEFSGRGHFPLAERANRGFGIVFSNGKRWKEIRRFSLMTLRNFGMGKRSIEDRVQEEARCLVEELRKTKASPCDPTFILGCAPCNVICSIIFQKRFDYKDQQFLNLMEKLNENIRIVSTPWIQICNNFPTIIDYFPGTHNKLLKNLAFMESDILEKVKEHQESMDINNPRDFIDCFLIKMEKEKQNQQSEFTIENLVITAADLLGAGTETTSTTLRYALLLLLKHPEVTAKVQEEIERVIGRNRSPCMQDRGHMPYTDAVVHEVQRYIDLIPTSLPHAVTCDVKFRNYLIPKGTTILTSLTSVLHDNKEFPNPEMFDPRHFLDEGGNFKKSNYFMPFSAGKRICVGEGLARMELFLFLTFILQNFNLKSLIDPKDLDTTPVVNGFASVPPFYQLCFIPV
# Cytochrome P450 3A4 [3] = biological target: T3, Cytochrome P450 3A4 (Homo sapiens, UniProt P08684); assay: Inhibition of CYP3A4 (unknown origin); format: ADME
# T3 sequence (P08684 whole entry): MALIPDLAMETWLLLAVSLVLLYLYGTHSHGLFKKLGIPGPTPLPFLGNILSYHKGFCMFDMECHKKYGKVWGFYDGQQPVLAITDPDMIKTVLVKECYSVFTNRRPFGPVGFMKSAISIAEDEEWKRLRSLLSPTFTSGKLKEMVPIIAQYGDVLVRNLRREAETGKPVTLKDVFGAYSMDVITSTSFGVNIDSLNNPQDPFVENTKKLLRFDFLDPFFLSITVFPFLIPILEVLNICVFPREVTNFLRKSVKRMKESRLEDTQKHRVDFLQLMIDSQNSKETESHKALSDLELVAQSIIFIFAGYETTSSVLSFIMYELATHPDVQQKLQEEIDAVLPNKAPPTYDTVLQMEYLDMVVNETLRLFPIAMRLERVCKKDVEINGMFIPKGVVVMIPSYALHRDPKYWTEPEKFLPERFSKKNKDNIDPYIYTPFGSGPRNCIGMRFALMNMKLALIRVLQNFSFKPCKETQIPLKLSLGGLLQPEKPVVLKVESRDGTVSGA
# [4] = biological target: Tryptophan 2,3-dioxygenase (Homo sapiens, UniProt P48775); assay: Inhibition of human TDO2 using tryptophan as substrate after 22 mins by LC-MS/MS method
# Chain of Tryptophan 2,3-dioxygenase (P48775 whole entry): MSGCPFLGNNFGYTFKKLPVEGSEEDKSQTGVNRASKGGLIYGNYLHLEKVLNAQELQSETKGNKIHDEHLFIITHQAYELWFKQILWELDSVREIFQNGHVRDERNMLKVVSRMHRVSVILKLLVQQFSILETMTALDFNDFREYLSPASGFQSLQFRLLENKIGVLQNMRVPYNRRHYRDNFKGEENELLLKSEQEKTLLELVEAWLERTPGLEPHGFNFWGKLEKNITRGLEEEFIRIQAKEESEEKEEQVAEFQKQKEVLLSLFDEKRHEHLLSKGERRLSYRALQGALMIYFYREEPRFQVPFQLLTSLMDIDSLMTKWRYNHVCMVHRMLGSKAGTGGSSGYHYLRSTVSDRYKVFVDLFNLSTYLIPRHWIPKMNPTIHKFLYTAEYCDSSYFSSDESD
# Canis familiaris [5] = assay: AUC (infinity) in beagle dog assessed as (R)-3-(5-fluoro-1H-indol-3-yl)pyrrolidine-2,5-dione at 1 mg/kg, iv by LC-MS/MS method; format: ADME, organism-based, Canis lupus familiaris; design: dose 1 mg/kg, route intravenous, time infinity; conditions: in vivo
# Procedure, shortened: (§1)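 Racemate given as a single 1 mg/kg IV dose to male CD-1 mice, Wistar-Han rats or beagle dogs (n=3 per species). Plasma levels of the (R)-enantiomer measured by chiral LC-MS/MS. Mean AUCinf, CLp, Vss and t1/2 reported.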
# Mus musculus [6] = assay: Volume of distribution at steady state in CD-1 mouse assessed as (R)-3-(5-fluoro-1H-indol-3-yl)pyrrolidine-2,5-dione at 1 mg/kg, iv by LC-MS/MS method; format: ADME, organism-based; conditions: in vivo
# Mus musculus [7] = assay: Half life in CD-1 mouse assessed as (R)-3-(5-fluoro-1H-indol-3-yl)pyrrolidine-2,5-dione at 1 mg/kg, iv by LC-MS/MS method; format: ADME, organism-based; conditions: in vivo; procedure, shortened: as §1
# [8] = Intrinsic apparent clearance in rat hepatocytes assessed per million cells; format: ADME, cell-based, Hepatocyte
# [9] = Intrinsic apparent clearance in dog hepatocytes assessed per million cells; format: ADME, cell-based, Canis lupus familiaris, Hepatocyte
# [10] = Intrinsic apparent clearance in mouse hepatocytes assessed per million cells; format: ADME, cell-based, Hepatocyte
# Mus musculus [11] = assay: Cmax in CD-1 mouse assessed as (R)-3-(5-fluoro-1H-indol-3-yl)pyrrolidine-2,5-dione at 3 mg/kg, po; format: ADME, organism-based; design: dose 3 mg/kg, route oral; conditions: in vivo
# Rattus norvegicus [12] = assay: Cmax in Wistar-Han rat assessed as (R)-3-(5-fluoro-1H-indol-3-yl)pyrrolidine-2,5-dione at 3 mg/kg, po; format: ADME, organism-based; design: dose 3 mg/kg, route oral; conditions: in vivo
# Canis familiaris [13] = assay: Cmax in beagle dog assessed as (R)-3-(5-fluoro-1H-indol-3-yl)pyrrolidine-2,5-dione at 3 mg/kg, po; format: ADME, organism-based, Canis lupus familiaris; design: dose 3 mg/kg, route oral; conditions: in vivo
# Mus musculus [14] = assay: Tmax in CD-1 mouse assessed as (R)-3-(5-fluoro-1H-indol-3-yl)pyrrolidine-2,5-dione at 3 mg/kg, po; format: ADME, organism-based; conditions: in vivo
# Rattus norvegicus [15] = assay: Half life in Wistar-Han rat assessed as (R)-3-(5-fluoro-1H-indol-3-yl)pyrrolidine-2,5-dione at 3 mg/kg, po; format: ADME, organism-based; conditions: in vivo
# Mus musculus [16] = assay: Oral bioavailability in CD-1 mouse assessed as (R)-3-(5-fluoro-1H-indol-3-yl)pyrrolidine-2,5-dione at 3 mg/kg; format: ADME, organism-based; conditions: in vivo
# Rattus norvegicus [17] = assay: Oral bioavailability in Wistar-Han rat assessed as (R)-3-(5-fluoro-1H-indol-3-yl)pyrrolidine-2,5-dione at 3 mg/kg; format: ADME, organism-based; conditions: in vivo
# Canis familiaris [18] = assay: Oral bioavailability in beagle dog assessed as (R)-3-(5-fluoro-1H-indol-3-yl)pyrrolidine-2,5-dione at 3 mg/kg; format: ADME, organism-based, Canis lupus familiaris; conditions: in vivo
# [19] = Total brain to plasma partition coefficient, Kp in po dosed rat assessed as (R)-3-(5-fluoro-1H-indol-3-yl)pyrrolidine-2,5-dione; format: ADME, organism-based
# Procedure, shortened: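 Racemate dosed orally to rats; active enantiomer measured in brain, CSF and plasma; total brain/plasma ratio and unbound brain/unbound plasma ratio calculated.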
# [20] = Drug excretion in rat urine assessed as (R)-3-(5-fluoro-1H-indol-3-yl)pyrrolidine-2,5-dione; format: ADME; conditions: in vivo
# Procedure, shortened: (§2)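 Racemate dosed to rats (urine and bile collected) and to dogs (urine collected). The percentage of the dose excreted as unchanged (R)-enantiomer was measured.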
# [21] = Drug excretion in dog urine assessed as (R)-3-(5-fluoro-1H-indol-3-yl)pyrrolidine-2,5-dione; format: ADME, Canis lupus familiaris; conditions: in vivo; procedure, shortened: as §2
# [22] = Drug metabolism in mouse hepatocytes assessed as oxidation; format: ADME, cell-based, Hepatocyte
# [23] = Drug metabolism in dog hepatocytes assessed as oxidation; format: ADME, cell-based, Canis lupus familiaris, Hepatocyte
# [24] = Drug metabolism in mouse hepatocytes assessed as hydrolysis; format: ADME, cell-based, Hepatocyte
# [25] = Drug metabolism in dog hepatocytes assessed as hydrolysis; format: ADME, cell-based, Canis lupus familiaris, Hepatocyte
# Cytochrome P450 1A2 [26] = biological target: T1, Cytochrome P450 1A2; assay: Time/NADPH-dependent inhibition of CYP1A2 (unknown origin); format: ADME
# Cytochrome P450 2C9 = Cytochrome P450 2C9 (Homo sapiens, UniProt P11712); assay: Time/NADPH-dependent inhibition of CYP2C9 (unknown origin); format: ADME
# Chain of Cytochrome P450 2C9 (P11712 whole entry): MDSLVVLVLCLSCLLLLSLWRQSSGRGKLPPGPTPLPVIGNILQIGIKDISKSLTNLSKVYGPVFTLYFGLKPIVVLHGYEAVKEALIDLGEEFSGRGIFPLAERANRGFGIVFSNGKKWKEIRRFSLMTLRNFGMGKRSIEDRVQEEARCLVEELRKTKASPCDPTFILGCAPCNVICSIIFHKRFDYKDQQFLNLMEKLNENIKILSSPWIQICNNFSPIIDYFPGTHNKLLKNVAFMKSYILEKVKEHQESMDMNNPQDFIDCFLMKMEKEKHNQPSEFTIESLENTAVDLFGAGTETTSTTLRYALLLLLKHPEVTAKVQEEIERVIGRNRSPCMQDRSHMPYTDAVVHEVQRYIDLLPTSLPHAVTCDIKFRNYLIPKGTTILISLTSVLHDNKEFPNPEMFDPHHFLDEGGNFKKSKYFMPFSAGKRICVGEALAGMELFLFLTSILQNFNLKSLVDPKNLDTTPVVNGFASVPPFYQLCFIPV
# Cytochrome P450 2D6 = Cytochrome P450 2D6 (Homo sapiens, UniProt P10635); assay: Time/NADPH-dependent inhibition of CYP2D6 (unknown origin); format: ADME
# Chain of Cytochrome P450 2D6 (P10635 whole entry): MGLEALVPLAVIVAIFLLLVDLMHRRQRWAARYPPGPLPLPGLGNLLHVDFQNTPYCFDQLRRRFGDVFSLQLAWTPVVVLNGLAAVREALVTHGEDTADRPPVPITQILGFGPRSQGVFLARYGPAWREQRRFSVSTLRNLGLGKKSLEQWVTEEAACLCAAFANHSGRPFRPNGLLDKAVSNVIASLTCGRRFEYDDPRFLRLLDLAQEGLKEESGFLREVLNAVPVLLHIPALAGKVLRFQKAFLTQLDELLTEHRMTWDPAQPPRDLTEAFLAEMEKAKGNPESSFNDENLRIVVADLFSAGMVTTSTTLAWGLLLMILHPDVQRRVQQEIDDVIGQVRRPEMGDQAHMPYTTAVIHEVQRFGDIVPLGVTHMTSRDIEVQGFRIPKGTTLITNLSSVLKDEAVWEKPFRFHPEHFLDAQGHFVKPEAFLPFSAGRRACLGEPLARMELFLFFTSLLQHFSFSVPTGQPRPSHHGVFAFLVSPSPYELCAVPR
# Cytochrome P450 3A4 [27] = biological target: T3, Cytochrome P450 3A4; assay: Time/NADPH-dependent inhibition of CYP3A4 (unknown origin); format: ADME
# Cytochrome P450 2C19 [28] = biological target: T2, Cytochrome P450 2C19; assay: Time-dependent inhibition of CYP2C19 (unknown origin); format: ADME
# Cytochrome P450 3A4 [29] = biological target: T3, Cytochrome P450 3A4; assay: Time-dependent inhibition of CYP3A4 (unknown origin); format: ADME
# Hepatocyte = assay: Induction of CYP1A2 mRNA expression in human hepatocytes at <100 uM; format: ADME, cell-based
# Mus musculus [30] = assay: In vivo inhibition of human IDO-1 expressed in non-tumor-bearing mouse assessed as reduction in plasma L-kynurenine levels at >= 200 mg/kg after 1 hr relative to control; format: functional
# Panc02 = assay: Antitumor activity against mouse Pan02 tumor model administered as monotherapy; format: functional
# CT26 = assay: Antitumor activity against mouse CT26 tumor model administered as monotherapy; format: functional
# Renca = assay: Antitumor activity against mouse Renca tumor model administered as monotherapy; format: functional
smiles,measurement,setting,value
O=C1CC(c2c[nH]c3ccc(F)cc23)C(=O)N1 (stereo unspecified) [PF-06840003],IC50,Cytochrome P450 1A2 [1],> 100 µM
same,IC50,Cytochrome P450 2C19 [2],78 µM
same,IC50,Cytochrome P450 3A4 [3],> 100 µM
same,IC50,[4],140 µM
same,AUC,Canis familiaris [5],423 ng·h/mL
same,Vdss,Mus musculus [6],0.787 L/kg
same,t1/2,Mus musculus [7],2.5 h
same,CLH(app),[8],2.3 µL/min
same,CLH(app),[9],10.3 µL/min
same,CLH(app),[10],2.4 µL/min
same,Cmax,Mus musculus [11],538 ng/mL
same,Cmax,Rattus norvegicus [12],985 ng/mL
same,Cmax,Canis familiaris [13],219 ng/mL
same,Tmax,Mus musculus [14],0.58 h
same,t1/2,Rattus norvegicus [15],2.42 h
same,F,Mus musculus [16],59.3%
same,F,Rattus norvegicus [17],94%
same,F,Canis familiaris [18],18.6%
same,Kp,[19],0.51
same,Drug excretion,[20],< 1 %ID
same,Drug excretion,[21],< 1 %ID
same,Drug metabolism,[22],Metabolite_Detected
same,Drug metabolism,[23],Metabolite_Detected
same,Drug metabolism,[24],Metabolite_Detected
same,Drug metabolism,[25],Metabolite_Detected
same,inhibition (INH),Cytochrome P450 1A2 [26],Not Active
same,inhibition (INH),Cytochrome P450 2C9,Not Active
same,inhibition (INH),Cytochrome P450 2D6,Not Active
same,inhibition (INH),Cytochrome P450 3A4 [27],Not Active
same,TDI,Cytochrome P450 2C19 [28],Not Active
same,TDI,Cytochrome P450 3A4 [29],Not Active
same,Activity,Hepatocyte,Not Active
same,inhibition (INH),Mus musculus [30],>=54%
same,Activity,Panc02,Active
same,Activity,CT26,Active
same,Activity,Renca,Active
